The subject of data set [1] is Mus musculus. The data set is described as follows: Antiradiation activity in ip dosed whole-body gamma-irradiated mouse assessed as increase in mouse survival rate compound administered 30 mins prior irradiation. Format: functional. Conditions: light or radiation study, read-out: MED. The essentials: (§1)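 Mice were dosed ip or po with compound in water, or in physiological saline containing 0.3% methylcellulose and 0.1% Tween 80, usually at pH 5–7. Dosing came 15, 30 or 60 min before whole-body ¹³⁷Cs γ irradiation (141.5 rd/min; 849 rd for most compounds). The dose reported is the lowest giving the highest survival rate. Read-out was % survival at 30 days.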

Data set [2] has as its system Mus musculus. The data set is described as follows: Antiradiation activity in ip dosed whole-body gamma-irradiated mouse assessed as mouse survival compound administered 30 mins prior irradiation measured after 30 days relative to control. Format: functional. In outline:
as §1

A short description of data set [3]: Toxicity ip dosed whole-body gamma-irradiated mouse compound administered 30 mins prior irradiation. Format: organism-based. Conditions: in vivo.
The subject of data set [4] is Mus musculus. The data set is described as follows: Antiradiation activity in ip dosed whole-body gamma-irradiated mouse assessed as increase in mouse survival rate compound administered 15 mins prior irradiation. Format: functional. The conditions noted are these: light or radiation study. In outline: as §1
In data set [5] the test system is Mus musculus. The data set is described as follows: Antiradiation activity in ip dosed whole-body gamma-irradiated mouse assessed as mouse survival compound administered 15 mins prior irradiation measured after 30 days relative to control. In kind it is functional. In outline: as §1
The nature of data set [6]: Toxicity ip dosed whole-body gamma-irradiated mouse compound administered 15 mins prior irradiation. Format: organism-based. The conditions noted are these: in vivo.
The test system of data set [7] is Mus musculus. The data set is described as follows: Protective index, ratio of LD50 for mouse to ED50 for antiradiation activity in ip dosed whole-body gamma-irradiated mouse. The essentials: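 After ip dosing and whole-body ¹³⁷Cs γ irradiation (141.5 rd/min), ED50 (dose for 50% survival) was estimated from log dose-probit survival plots. Protective index was approximated as approx LD50 (mg/kg) × 1.5 / ED50 (mg/kg).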

The nature of data set [8]: Toxicity po dosed whole-body gamma-irradiated mouse compound administered 30 mins prior irradiation. Format: organism-based. The conditions noted are these: in vivo.
Data set [9] concerns Mus musculus. Briefly: Antiradiation activity in po dosed whole-body gamma-irradiated mouse assessed as increase in mouse survival rate compound administered 30 mins prior irradiation. Format: functional. Conditions: light or radiation study, read-out: MED. The essentials:
as §1

The subject of data set [10] is Mus musculus. Briefly: Antiradiation activity in po dosed whole-body gamma-irradiated mouse assessed as mouse survival compound administered 30 mins prior irradiation measured after 30 days relative to control. In kind it is functional. The essentials:
as §1

For orientation: LD50 means the dose at which mortality reaches 50%. Low readings indicate a more toxic substance, high ones a less toxic substance. As to `Br.NCC(N)CS` (stereo unspecified), the minimal effective dose in the data set with Mus musculus [1] was determined as 200 mg/kg. Further, the Survival in the data set on Mus musculus [2] is 20%. The LD50 at 0.5 h in data set [3] came out at 800 mg/kg.

One may read the ED50 as the dose that gives a 50% effect, or the effect in half of the subjects. On to `Cl.NCCCC[C@H](N)CS`, for which the ED50 with Mus musculus [4] turned out to be 10 mg/kg. The minimal effective dose worked out at 25 mg/kg in the data set with Mus musculus [4] (read-out: MED) and 75 mg/kg in the data set on Mus musculus [9]. The Survival in the data set on Mus musculus [5] is 80%; with Mus musculus [10] it was 50%. In data set [6], this compound registered an LD50 at 0.25 h of 88 mg/kg. Further, the PI with Mus musculus [7] was 13. Besides, the LD50 at 0.5 h in data set [8] came out at 450 mg/kg.

For the origin of these results see ChEMBL document CHEMBL3244256 (J Med Chem, 1979).
